In brackets after ≈: the same amount, converted by molar mass. Each block holds one compound with its values, some of them ahead of it.
Tests used:
[1] = HPLC capacity factor (k'); format: ADME
Method in brief: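 Ion-pair reversed-phase HPLC on ODS-2 (10 μm) at 45 °C. Mobile phase: 10 mM sodium heptanesulfonate plus 50 mM KH2PO4 (pH 3.5)–methanol 45:55, 1 mL/min. Samples at 100 μg/mL in DMF, injected in duplicate, UV 280 nm. k' = (tR − t0)/t0.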

[2] = test system: Staphylococcus epidermidis; experiment: In vitro minimum inhibitory concentration for Staphylococcus epidermidis ATCC 155-1; format: functional
Method in brief: (§1)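 Serial 2-fold agar dilution in Mueller Hinton medium, run alongside a reference quinolone. Inoculum adjusted to 10⁸ cfu/mL; compound range 0.007–16 μg/mL.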

Proteus vulgaris = experiment: In vitro minimum inhibitory concentration for Proteus vulgaris ATCC 8427; format: functional; method in brief: as §1
Pseudomonas aeruginosa = experiment: In vitro minimum inhibitory concentration for Pseudomonas aeruginosa ATCC 10145; format: functional; method in brief: as §1
Escherichia coli = experiment: In vitro minimum inhibitory concentration for Escherichia coli ATCC 10799; format: functional; method in brief: as §1
Klebsiella pneumoniae = experiment: In vitro minimum inhibitory concentration to inhibit Klebsiella pneumoniae ATCC 10031; format: functional; method in brief: as §1
Bacillus subtilis = experiment: In vitro minimum inhibitory concentration for Bacillus subtilis ATCC 6633; format: functional; method in brief: as §1
Enterococcus faecalis = experiment: In vitro minimum inhibitory concentration for Streptococcus faecalis ATCC 10541; format: functional; method in brief: as §1
Morganella morganii = experiment: In vitro minimum inhibitory concentration for Morganella morganii ATCC 8019; format: functional; method in brief: as §1
Staphylococcus aureus = experiment: In vitro minimum inhibitory concentration for Staphylococcus aureus ATCC 25178; format: functional; method in brief: as §1
Enterobacter cloacae = experiment: In vitro minimum inhibitory concentration for Enterobacter cloacae ATCC 23355; format: functional
Bacillus cereus = experiment: In vitro minimum inhibitory concentration for Bacillus cereus ATCC 11778; format: functional; method in brief: as §1

Log k' [1]: -0.2296
SMILES: CCn1cc(C(=O)O)c(=O)c2cc(F)c(N3CC(C)(N)C3)nc21

MIC [2]: 1 µg/mL (≈ 2.96 µM) | MIC (Proteus vulgaris): 1 µg/mL (≈ 2.96 µM) | Log k' [1]: -0.1459 | MIC (Pseudomonas aeruginosa): 2 µg/mL (≈ 5.93 µM) | MIC (Escherichia coli): 0.25 µg/mL (≈ 0.741 µM) | MIC (Klebsiella pneumoniae): 0.12 µg/mL (≈ 0.356 µM) | MIC (Bacillus subtilis): 0.25 µg/mL (≈ 0.741 µM) | MIC (Enterococcus faecalis): 2 µg/mL (≈ 5.93 µM) | MIC (Morganella morganii): 0.12 µg/mL (≈ 0.356 µM) | MIC (Staphylococcus aureus): 1 µg/mL (≈ 2.96 µM) | MIC (Enterobacter cloacae): 0.12 µg/mL (≈ 0.356 µM) | MIC (Bacillus cereus): 1 µg/mL (≈ 2.96 µM)
SMILES: C[C@H]1[C@H](N)CN1c1cc2c(cc1F)c(=O)c(C(=O)O)cn2CCF

Log k' [1]: 0.3189
SMILES: CC1(N)CN(c2c(F)c(N)c3c(=O)c(C(=O)O)cn(-c4ccc(F)cc4F)c3c2F)C1

Log k' [1]: -0.1871
SMILES: CC1(N)CN(c2c(F)cc3c(=O)c(C(=O)O)cn(CCF)c3c2F)C1

Log k' [1]: 0.2107
SMILES: CNC1(C)CN(c2nc3c(cc2F)c(=O)c(C(=O)O)cn3C(C)(C)C)C1

Log k' [1]: 0.5451
SMILES: CC1(O)CN(c2c(F)cc3c(=O)c(C(=O)O)cn(C4CC4)c3c2F)C1

Log k' [1]: 0.464
SMILES: CN(C)C1CN(c2nc3c(cc2F)c(=O)c(C(=O)O)cn3C2CC2)C1

Log k' [1]: 0.115
SMILES: CNC1CN(c2c(F)cc3c(=O)c(C(=O)O)cn(C4CC4)c3c2Cl)C1

Log k' [1]: 0.6222
SMILES: CCC1(O)CN(c2cc3c(cc2F)c(=O)c(C(=O)O)cn3C2CC2)C1

MIC [2]: 0.5 µg/mL (≈ 1.41 µM) | MIC (Proteus vulgaris): 0.5 µg/mL (≈ 1.41 µM) | Log k' [1]: -0.1024 | MIC (Pseudomonas aeruginosa): 1 µg/mL (≈ 2.81 µM) | MIC (Escherichia coli): 0.12 µg/mL (≈ 0.338 µM) | MIC (Klebsiella pneumoniae): 0.03 µg/mL (≈ 0.0844 µM) | MIC (Bacillus subtilis): 0.12 µg/mL (≈ 0.338 µM) | MIC (Enterococcus faecalis): 2 µg/mL (≈ 5.63 µM) | MIC (Morganella morganii): 0.06 µg/mL (≈ 0.169 µM) | MIC (Staphylococcus aureus): 0.5 µg/mL (≈ 1.41 µM) | MIC (Enterobacter cloacae): 0.12 µg/mL (≈ 0.338 µM) | MIC (Bacillus cereus): 0.5 µg/mL (≈ 1.41 µM)
SMILES: C[C@H]1[C@H](N)CN1c1c(F)cc2c(=O)c(C(=O)O)cn(CCF)c2c1F

MIC [2]: 0.5 µg/mL (≈ 1.48 µM) | MIC (Proteus vulgaris): 0.5 µg/mL (≈ 1.48 µM) | Log k' [1]: -0.2166 | MIC (Pseudomonas aeruginosa): 2 µg/mL (≈ 5.91 µM) | MIC (Escherichia coli): 0.12 µg/mL (≈ 0.355 µM) | MIC (Klebsiella pneumoniae): 0.06 µg/mL (≈ 0.177 µM) | MIC (Bacillus subtilis): 0.12 µg/mL (≈ 0.355 µM) | MIC (Enterococcus faecalis): 4 µg/mL (≈ 11.8 µM) | MIC (Morganella morganii): 0.06 µg/mL (≈ 0.177 µM) | MIC (Staphylococcus aureus): 1 µg/mL (≈ 2.96 µM) | MIC (Enterobacter cloacae): 0.06 µg/mL (≈ 0.177 µM) | MIC (Bacillus cereus): 0.5 µg/mL (≈ 1.48 µM)
SMILES: C[C@H]1[C@H](N)CN1c1nc2c(cc1F)c(=O)c(C(=O)O)cn2CCF

MIC [2]: 0.12 µg/mL (≈ 0.339 µM) | MIC (Proteus vulgaris): 0.25 µg/mL (≈ 0.707 µM) | Log k' [1]: 0.16 | MIC (Escherichia coli): 0.06 µg/mL (≈ 0.17 µM) | MIC (Klebsiella pneumoniae): 0.03 µg/mL (≈ 0.0848 µM) | MIC (Bacillus subtilis): 0.03 µg/mL (≈ 0.0848 µM) | MIC (Enterococcus faecalis): 0.5 µg/mL (≈ 1.41 µM) | MIC (Morganella morganii): 0.03 µg/mL (≈ 0.0848 µM) | MIC (Staphylococcus aureus): 0.12 µg/mL (≈ 0.339 µM) | MIC (Enterobacter cloacae): 0.06 µg/mL (≈ 0.17 µM) | MIC (Bacillus cereus): 0.12 µg/mL (≈ 0.339 µM)
SMILES: CCn1cc(C(=O)O)c(=O)c2cc(F)c(N3C[C@@H](N)[C@@H]3C)c(Cl)c21

Log k' [1]: 0.0128
SMILES: CC1(N)CN(c2nc3c(cc2F)c(=O)c(C(=O)O)cn3C(C)(C)C)C1

Log k' [1]: -0.0438
SMILES: CC1(CN)CN(c2c(F)cc3c(=O)c(C(=O)O)cn(C4CC4)c3c2F)C1

Log k' [1]: 0.0792
SMILES: CC1(N)CN(c2nc3c(cc2F)c(=O)c(C(=O)O)cn3-c2ccc(F)cc2F)C1

Log k' [1]: -0.196
SMILES: NCC1CN(c2c(F)cc3c(=O)c(C(=O)O)cn(C4CC4)c3c2F)C1

Log k' [1]: 0.0969
SMILES: CC1(N)CN(c2cc3c(cc2F)c(=O)c(C(=O)O)cn3-c2ccc(F)cc2F)C1

Log k' [1]: 0.9074
SMILES: O=C(O)c1cn(C2CC2)c2c(F)c(N3CCC3)c(F)cc2c1=O

Log k' [1]: -0.1805
SMILES: CCn1cc(C(=O)O)c(=O)c2cc(F)c(N3CC(C)(N)C3)cc21

Log k' [1]: 0.0063
SMILES: NC1CN(c2nc3c(cc2F)c(=O)c(C(=O)O)cn3-c2ccc(F)cc2F)C1

Log k' [1]: 0.128
SMILES: NC1CN(c2c(F)cc3c(=O)c(C(=O)O)cn(-c4ccc(F)cc4F)c3c2Cl)C1

Log k' [1]: 0.1751
SMILES: CC1(N)CN(c2c(F)cc3c(=O)c(C(=O)O)cn(C(C)(C)C)c3c2F)C1

Log k' [1]: 0.303
SMILES: CNC1(C)CN(c2cc3c(cc2F)c(=O)c(C(=O)O)cn3C(C)(C)C)C1

Log k' [1]: 0.121
SMILES: CCn1cc(C(=O)O)c(=O)c2cc(F)c(N3CC(C)(N)C3)c(Cl)c21

Log k' [1]: -0.0757
SMILES: CCn1cc(C(=O)O)c(=O)c2cc(F)c(N3CC(C)(N)C3)c(F)c21

Log k' [1]: 0.0294
SMILES: CC1(N)CN(c2cc3c(cc2F)c(=O)c(C(=O)O)cn3C(C)(C)C)C1

Log k' [1]: -0.1033
SMILES: CCn1cc(C(=O)O)c(=O)c2c(N)c(F)c(N3CC(N)C3)c(F)c21

Log k' [1]: 0.1424
SMILES: Nc1c(F)c(N2CC(N)C2)c(F)c2c1c(=O)c(C(=O)O)cn2-c1ccc(F)cc1F

Log k' [1]: 0.1906
SMILES: O=C(O)c1cn(C2CC2)c2cc(N3CC(O)C3)c(F)cc2c1=O

Log k' [1]: -0.0223
SMILES: CC1(N)CN(c2cc3c(cc2F)c(=O)c(C(=O)O)cn3-c2ccc(F)cc2)C1

From ChEMBL document CHEMBL1127424, “7-azetidinylquinolones as antibacterial agents. 2. Synthesis and biological activity of 7-(2,3-disubstituted-1-azetidinyl)-4-oxoquinoline- and -1,8-naphthyridine-3-carboxylic acids. Properties and structure-activity relationships of quinolones with an azetidine moiety” (J Med Chem, 1994)
